MrgX1 PAM: human MrgX1 positive allosteric modulation, primary screen; Q96LB2; MrgX1-HEK293, Fluo-4 calcium flux, FDSS; hits give high values; B-score at 10 µM; 0.63% of 310,000 active; AID 588675;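 active means plate-corrected calcium response at least 3 library SD above typical, normal starting fluorescence, not activating the receptor alone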;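 further: compound read alongside a low EC10 to EC30 dose of BAM8-22 agonist; peak minus trough fluorescence over baseline measured at the second addition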
Target sequence (Q96LB2 whole entry, looked up): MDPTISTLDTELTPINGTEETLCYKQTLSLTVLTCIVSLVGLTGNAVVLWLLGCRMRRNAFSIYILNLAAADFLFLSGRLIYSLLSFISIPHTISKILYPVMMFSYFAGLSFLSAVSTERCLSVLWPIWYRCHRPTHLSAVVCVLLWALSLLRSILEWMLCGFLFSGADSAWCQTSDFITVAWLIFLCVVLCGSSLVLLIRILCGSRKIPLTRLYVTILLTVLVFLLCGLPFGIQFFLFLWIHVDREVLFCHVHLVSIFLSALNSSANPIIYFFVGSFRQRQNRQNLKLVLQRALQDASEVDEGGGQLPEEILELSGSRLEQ
RGS4 act: potentiators or activators of RGS4; HEK293 M3R/inducible RGS4, carbachol calcium flux Fluo4; hits give low values; B-score at 10 µM; 0.92% of 310,000 active; AID 463111;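 active means B-score of the integrated calcium signal more than 4 SD below the library mean, with starting fluorescence not abnormally high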;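 further: negative B-score means reduced calcium response which marks RGS4 activation or potentiation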
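Detection: kinetic calcium fluorescence imaging with Fluo4-AM dye, 2 µM / Material: HEK293 cells with stable M3R and inducible RGS4 / Schedule: recording 10 s baseline at 1 Hz, 100 s post-agonist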
MrgX1 agonist: agonists of human MrgX1 receptor | MrgX1-HEK293 cells, Fluo-4 calcium fluorescence, agonist mode; hits give high values | B-score at 10 µM | 0.44% of 310,000 active;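 active means calcium response B-score plate-corrected fluorescence ratio at least 3 library SD, with starting fluorescence B-score inside 5 SD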
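Test system: HEK293 cells stably expressing human MrgX1 receptor; Input: fifteen thousand cells per well; Dosing: compound delivered in addition one of three; Schedule: overnight seeding, then 1 h dark dye loading; Technique: Fluo-4 NW calcium fluorescence; Measure: B-scored fluorescence response ratio; Controls: positive and negative controls per plate.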
MrgX1 antag: blocks BAM8-22 activation of human MrgX1 receptor | 1.3% of 310,000 active | Q96LB2 | B-score at 10 µM | MRGX1-HEK293 calcium flux, Fluo-4, BAM8-22 antagonism; hits give low values | AID 588676;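 active means calcium-response B-score plate-corrected more than 3 library SD below zero, starting fluorescence within 5 deviations, no agonist response on first addition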;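 further: peak minus trough fluorescence over baseline after final BAM8-22 challenge near maximal dose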
RGS4 inh: inhibitors of human RGS4 | P49798 | HEK293 M3R/RGS4 inducible, Fluo-4 calcium flux; hits give high values; triggered by carbachol at its EC20 | B-score at 10 µM | 0.45% of 310,000 active | AID 463165;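 active means B-score, a plate-corrected calcium signal, over three deviations above library mean, with baseline fluorescence within five deviations of library mean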;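 further: RGS4 expression induced by doxycycline in cells with stable M3 receptor; B-score is computed from the integrated fluorescence ratio over baseline after carbachol; higher B-score means a larger calcium signal and so more RGS4 inhibition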
Target sequence (P49798 whole entry, looked up): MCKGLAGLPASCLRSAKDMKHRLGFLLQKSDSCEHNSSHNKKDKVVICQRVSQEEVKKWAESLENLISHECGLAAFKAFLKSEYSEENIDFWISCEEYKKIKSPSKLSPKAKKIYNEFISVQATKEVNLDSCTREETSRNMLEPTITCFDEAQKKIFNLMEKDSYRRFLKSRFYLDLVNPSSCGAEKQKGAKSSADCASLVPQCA
RGS4 act valid: RGS4 activation, validation assay. shares compounds with RGS4 act. 89% of 1,100 active. AID 602282. HEK293 M3R/RGS4 inducible, carbachol calcium flux Fluo4. inhibition, % at 10 µM;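 active means inhibition above 3 SD of the buffer control wells, cut at about 41% in these data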;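 further: signal is the integrated peak-minus-minimum Fluo4 fluorescence over baseline ratio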
RGS4 act ctr: counter-screen for RGS4 activators: effect in non-induced cells; inhibition, % at 10 µM; AID 602283; 82% of 1,100 active; shares compounds with RGS4 act; HEK293 M3R non-induced RGS4, Fluo4 calcium flux; after carbachol challenge at its EC90;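 active means inhibition exceeding 3 SD of buffer-only control wells, cut at about 26% in these data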;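 further: percent drop in integrated peak-minus-baseline over baseline Fluo4 ratio after carbachol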
Large screens that a line does not name were inactive (follow-up assays come after a bar, where shown). Shown are actives, neighbours in structure and some others; about 3.5% of the full set was active somewhere.

Clc1ccc(-c2nnsc2SCc2ccccc2)cc1	none
COc1ccccc1C(CNC(=O)c1cccc(NS(=O)(=O)c2ccc(C)c(F)c2)c1)N(C)C (centres undefined)	RGS4 act -8.4 | RGS4 act valid 77 | RGS4 act ctr 55
c1ccc2c(c1)CCc1ccccc1C2=C1CCNCC1	RGS4 act -12 | RGS4 act valid 94 | RGS4 act ctr 94
CN(CCOC(=O)C1c2ccccc2Oc2ccccc21)C(C)(C)C	RGS4 act -7.9 | RGS4 act valid 93 | RGS4 act ctr 96
COc1ccc(-c2csc(N3CCN(c4cc(C)nc5ccccc45)CC3)n2)cc1OC	RGS4 act -8.5 | RGS4 act valid 92 | RGS4 act ctr 86
O=C(Nc1ccc(C(=O)N2CCOCC2)cc1)c1ccc([N+](=O)[O-])cc1	none
CCn1ncc(CN2CCCC(C(=O)c3cccc(OC(C)C)c3)C2)c1C (centres undefined)	RGS4 act -10 | RGS4 act valid 84 | RGS4 act ctr 38
Cc1cc(C)n(S(=O)(=O)c2ccc3ccccc3c2)n1	RGS4 act -7.9 | RGS4 act valid 76 | RGS4 act ctr 84
COc1ccc(/C=N/NC(=O)CCSc2nc3ccccc3s2)cc1	none
Cc1cccc(Oc2cc(NC(=O)Cn3cnc([N+](=O)[O-])n3)cc([N+](=O)[O-])c2)c1	none (no result: RGS4 act, RGS4 inh)
Cc1cc(/C=N\NC(=O)CC(=O)NC2CCCCC2)c(C)n1-c1ccc(Cl)c(Cl)c1	none
O=S(=O)(Nc1nc2ccccc2[nH]1)c1ccc(Cl)cc1	RGS4 act -9.4 | RGS4 act valid 92 | RGS4 act ctr 90
COc1ccc(C2(CNC(=O)Cc3ccccc3)CCCC2)cc1OC	RGS4 act -8 | RGS4 act valid inactive | RGS4 act ctr inactive
O=C(NC(=S)Nc1ccccc1Br)C1CC1	none
C(#CCN1CCCC1)CC(c1ccccc1)c1ccccc1	RGS4 act -13 | RGS4 act valid 92 | RGS4 act ctr 93
O=C(CSc1ccccc1)Nc1ccc2sccc2c1	none
S=C(NCc1ccco1)N1CCN(C(c2ccccc2)c2ccccc2)CC1	RGS4 act -9.8 | RGS4 act valid 66 | RGS4 act ctr inactive
O=C(NC1CCCN(Cc2ccccc2F)C1)c1cccc(N2CCCC2=O)c1 (centres undefined)	none
CCCN(CCC)CCCOC(=O)c1ccc(Cl)cc1Cl	RGS4 act -8.3 | RGS4 act valid 70 | RGS4 act ctr 84
CCC(C)(C)n1nnnc1C(C(C)C)N(CCN1CCOCC1)Cc1cc2cccc(C)c2[nH]c1=O (centres undefined)	none
CC/C(=N\Nc1ccc([N+](=O)[O-])cc1)c1ccccc1	none
O=C(CC(Nc1ccc(F)cc1)C(=O)O)c1ccccc1 (centres undefined)	none
Cc1ccccc1N1CCN(C2CCCN(C(=O)c3cn4cccc(C)c4n3)C2)CC1 (centres undefined)	RGS4 act -9.7 (no result: MrgX1 PAM, MrgX1 agonist, MrgX1 antag) | RGS4 act valid 50 | RGS4 act ctr inactive
COc1ccc2[nH]cc(CCNC(C)=O)c2c1	none
CCCn1c(N)c(N(CCOC)C(=O)c2cccc(Cl)c2)c(=O)[nH]c1=O	none
S=C(NCCSCc1ccc(Cl)c(Cl)c1)Nc1ccccc1	RGS4 act -8.3 | RGS4 act valid 90 | RGS4 act ctr 71
OC(C#CCN1CCCC1)(c1ccccc1)c1cccc(F)c1 (centres undefined)	RGS4 act -8.4 | RGS4 act valid 92 | RGS4 act ctr 96
OCC1(CCOc2ccccc2)CCN(CC2=Cc3cc(Cl)ccc3OC2)CC1	RGS4 act -8.7 | RGS4 act valid 87 | RGS4 act ctr 56
COc1ccc(CCNc2nc(N3CCCCC3)nc(N3CCCCC3)n2)cc1OC	RGS4 act -8.4 | RGS4 act valid 76 | RGS4 act ctr 46
CCC(C)c1ccccc1NC(=O)CN1CCN(C/C=C/c2ccccc2)CC1 (centres undefined)	RGS4 act -10 | RGS4 act valid 76 | RGS4 act ctr 84
Nc1nonc1-c1nc2ccccc2n1CC(=O)NC1CCCC1	none
CCN(CC)C(=O)COn1c(SCC(=O)N(CC)CC)nc2ccccc2c1=O	none (no result: RGS4 act, RGS4 inh)

Screening data as filed in PubChem.
